Assay results published in ChEMBL document CHEMBL1148273, “Vancomycin disulfide derivatives as antibacterial agents” (Bioorg Med Chem Lett, 2004).
Values after ≈ are worked out from the molar mass of the structure shown.

Assays:
Enterococcus faecalis = experiment: Minimal inhibitory concentration was evaluated against VanA Fs[…]; format: functional
Enterococcus sp. = experiment: Minimal inhibitory concentration was evaluated against VanB (ATCC 51575); format: functional, enterococcus strain
Method in brief: (§1)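 MICs were determined by the NCCLS broth microdilution method. The strain panel included MSSA ATCC 13709, VanA E. faecium KPB-01, VanA E. faecalis MGH-01 and VanB ATCC 51575.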

Staphylococcus aureus [1] = experiment: Minimal inhibitory concentration was evaluated against methicillin-resistant Staphylococcus aureus (ATCC 33591); format: functional
Method in brief: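 NCCLS broth microdilution susceptibility test, in vitro, against the MRSA strain ATCC 33591 as part of a Gram-positive panel with MSSA and vancomycin-resistant enterococci. Read-out is the minimal inhibitory concentration.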

Staphylococcus aureus [2] = experiment: Minimal inhibitory concentration was evaluated against Staphylococcus aureus MSSA (ATCC 13709); format: functional; method in brief: as §1
Enterococcus faecium = experiment: Minimal inhibitory concentration was evaluated against VanA Fm […]; format: functional
[3] = Compound was evaluated for tissue distribution 24 hours after a 50 mg/kg dose was administered intravenously in urine; format: ADME, organism-based; set-up: dose 50 mg/kg, route intravenous; conditions: rat, iv
Method in brief: (§2)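 Male Sprague–Dawley rats were given a single intravenous dose of 50 mg/kg. Tissue or urine levels were determined 24 h after dosing.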

Rattus norvegicus [4] = experiment: Compound was evaluated for tissue distribution 24 hours after a 50 mg/kg dose was administered intravenously in rat kidney; format: ADME, organism-based; set-up: dose 50 mg/kg, route intravenous; conditions: in vivo, iv; method in brief: as §2
Rattus norvegicus [5] = experiment: Compound was evaluated for percent dose tissue distribution 24 hours after a 50 mg/kg dose was administered intravenously in liver; format: ADME, organism-based; set-up: dose 50 mg/kg, route intravenous; conditions: in vivo, iv; method in brief: as §2
Rattus norvegicus [6] = experiment: Compound was evaluated for percent dimer tissue distribution 24 hours after a 50 mg/kg dose was administered intravenously in urine; format: ADME, organism-based; set-up: dose 50 mg/kg, route intravenous; conditions: in vivo, iv
Method in brief: (§3)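 Male Sprague–Dawley rats were dosed intravenously at 50 mg/kg and urine was sampled 24 h later. The metabolite percentage was calculated from the peak area ratio of the metabolite peak to the parent peak.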

Rattus norvegicus [7] = experiment: Compound was evaluated for percent thiol tissue distribution 24 hours after a 50 mg/kg dose was administered intravenously in urine; format: ADME, organism-based; set-up: dose 50 mg/kg, route intravenous; conditions: in vivo, iv; method in brief: as §3

SMILES	MIC (Enterococcus faecalis)	MIC (Enterococcus sp.)	MIC (Staphylococcus aureus [1])	MIC (Staphylococcus aureus [2])	MIC (Enterococcus faecium)	dose excreted at 24 h [3]	Dose (Rattus norvegicus [4])	Dose (Rattus norvegicus [5])	Dose (Rattus norvegicus [6])	Dose (Rattus norvegicus [7])
CCCCCCCCCCSSCCNC1(C)CC(OC2C(Oc3c4cc5cc3Oc3ccc(cc3Cl)[C@@H](O)[C@@H](NC(=O)[C@@H](CC(C)C)NC)C(=O)N[C@@H](CC(N)=O)C(=O)N[C@H]5C(=O)N[C@H]3C(=O)N[C@H](C(=O)N[C@H](C(=O)O)c5cc(O)cc(O)c5-c5cc3ccc5O)[C@H](O)c3ccc(c(Cl)c3)O4)OC(O)C(O)C2O)OC(C)C1O (stereo not given in full)	3.1 µg/mL (≈ 1.86 µM)	0.6 µg/mL (≈ 0.36 µM)	2.4 µg/mL (≈ 1.44 µM)	1.2 µg/mL (≈ 0.72 µM)	3.1 µg/mL (≈ 1.86 µM)					
CCCCCCCCCCNCCN[C@@]1(C)C[C@H](O[C@@H]2[C@@H](Oc3c4cc5cc3Oc3ccc(cc3Cl)[C@@H](O)[C@@H](NC(=O)[C@@H](CC(C)C)NC)C(=O)N[C@@H](CC(N)=O)C(=O)N[C@H]5C(=O)N[C@H]3C(=O)N[C@H](C(=O)N[C@H](C(=O)O)c5cc(O)cc(O)c5-c5cc3ccc5O)[C@H](O)c3ccc(c(Cl)c3)O4)O[C@@H](CO)[C@H](O)[C@@H]2O)O[C@H](C)[C@H]1O	3.6 µg/mL (≈ 2.21 µM)	1.8 µg/mL (≈ 1.1 µM)	0.4 µg/mL (≈ 0.245 µM)	0.4 µg/mL (≈ 0.245 µM)	4.1 µg/mL (≈ 2.51 µM)	16%	22%	37%		
CCCCCCCCCSSCCN[C@@]1(C)C[C@H](O[C@@H]2[C@@H](Oc3c4cc5cc3Oc3ccc(cc3Cl)[C@@H](O)[C@@H](NC(=O)[C@@H](CC(C)C)NC)C(=O)N[C@@H](CC(N)=O)C(=O)N[C@H]5C(=O)N[C@H]3C(=O)N[C@H](C(=O)N[C@H](C(=O)O)c5cc(O)cc(O)c5-c5cc3ccc5O)[C@H](O)c3ccc(c(Cl)c3)O4)O[C@@H](CO)[C@H](O)[C@@H]2O)O[C@H](C)[C@H]1O	3.1 µg/mL (≈ 1.86 µM)	1.2 µg/mL (≈ 0.72 µM)	0.6 µg/mL (≈ 0.36 µM)	0.3 µg/mL (≈ 0.18 µM)	6.3 µg/mL (≈ 3.78 µM)					
CCCCCCCCSSCCCN[C@@]1(C)C[C@H](O[C@@H]2[C@@H](Oc3c4cc5cc3Oc3ccc(cc3Cl)[C@@H](O)[C@@H](NC(=O)[C@@H](CC(C)C)NC)C(=O)N[C@@H](CC(N)=O)C(=O)N[C@H]5C(=O)N[C@H]3C(=O)N[C@H](C(=O)N[C@H](C(=O)O)c5cc(O)cc(O)c5-c5cc3ccc5O)[C@H](O)c3ccc(c(Cl)c3)O4)O[C@@H](CO)[C@H](O)[C@@H]2O)O[C@H](C)[C@H]1O	3.8 µg/mL (≈ 2.28 µM)	1.8 µg/mL (≈ 1.08 µM)	0.4 µg/mL (≈ 0.24 µM)	3.1 µg/mL (≈ 1.86 µM)	4.7 µg/mL (≈ 2.82 µM)	1%	0.5%	4.9%	15%	2.3%
CN[C@H](CC(C)C)C(=O)N[C@H]1C(=O)N[C@@H](CC(N)=O)C(=O)N[C@H]2C(=O)N[C@H]3C(=O)N[C@H](C(=O)N[C@H](C(=O)O)c4cc(O)cc(O)c4-c4cc3ccc4O)[C@H](O)c3ccc(c(Cl)c3)Oc3cc2cc(c3O[C@H]2O[C@@H](CO)[C@H](O)[C@H](O)[C@@H]2OC2C[C@](C)(NCCCSSCCCN[C@]3(C)C[C@@H](O[C@H]4[C@H](Oc5c6cc7cc5Oc5ccc(cc5Cl)[C@@H](O)[C@@H](NC(=O)[C@@H](CC(C)C)NC)C(=O)N[C@@H](CC(N)=O)C(=O)N[C@H]7C(=O)N[C@H]5C(=O)N[C@H](C(=O)N[C@H](C(=O)O)c7cc(O)cc(O)c7-c7cc5ccc7O)[C@H](O)c5ccc(c(Cl)c5)O6)O[C@H](CO)[C@@H](O)[C@H]4O)O[C@@H](C)[C@@H]3O)[C@H](O)[C@@H](C)O2)Oc2ccc(cc2Cl)[C@H]1O (stereo not given in full)	12.5 µg/mL (≈ 4.11 µM)	4.7 µg/mL (≈ 1.54 µM)	18.8 µg/mL (≈ 6.17 µM)	6.3 µg/mL (≈ 2.07 µM)	6.3 µg/mL (≈ 2.07 µM)					
CCCCCCCCCCCCCN[C@@]1(C)C[C@H](O[C@@H]2[C@@H](Oc3c4cc5cc3Oc3ccc(cc3Cl)[C@@H](O)[C@@H](NC(=O)[C@@H](CC(C)C)NC)C(=O)N[C@@H](CC(N)=O)C(=O)N[C@H]5C(=O)N[C@H]3C(=O)N[C@H](C(=O)N[C@H](C(=O)O)c5cc(O)cc(O)c5-c5cc3ccc5O)[C@H](O)c3ccc(c(Cl)c3)O4)O[C@@H](CO)[C@H](O)[C@@H]2O)O[C@H](C)[C@H]1O	3.8 µg/mL (≈ 2.33 µM)	1.6 µg/mL (≈ 0.981 µM)	1.5 µg/mL (≈ 0.919 µM)	2.8 µg/mL (≈ 1.72 µM)	4.1 µg/mL (≈ 2.51 µM)	0.4%	3.4%	70%		
CCCCCCCCSSCCN[C@@]1(C)C[C@H](O[C@@H]2[C@@H](Oc3c4cc5cc3Oc3ccc(cc3Cl)[C@@H](O)[C@@H](NC(=O)[C@@H](CC(C)C)NC)C(=O)N[C@@H](CC(N)=O)C(=O)N[C@H]5C(=O)N[C@H]3C(=O)N[C@H](C(=O)N[C@H](C(=O)O)c5cc(O)cc(O)c5-c5cc3ccc5O)[C@H](O)c3ccc(c(Cl)c3)O4)O[C@@H](CO)[C@H](O)[C@@H]2O)O[C@H](C)[C@H]1O	4.7 µg/mL (≈ 2.84 µM)	2.4 µg/mL (≈ 1.45 µM)	0.2 µg/mL (≈ 0.121 µM)	0.2 µg/mL (≈ 0.121 µM)	6.3 µg/mL (≈ 3.81 µM)					
CCCCCCCCCSSCCCN[C@@]1(C)C[C@H](O[C@@H]2[C@@H](Oc3c4cc5cc3Oc3ccc(cc3Cl)[C@@H](O)[C@@H](NC(=O)[C@@H](CC(C)C)NC)C(=O)N[C@@H](CC(N)=O)C(=O)N[C@H]5C(=O)N[C@H]3C(=O)N[C@H](C(=O)N[C@H](C(=O)O)c5cc(O)cc(O)c5-c5cc3ccc5O)[C@H](O)c3ccc(c(Cl)c3)O4)O[C@@H](CO)[C@H](O)[C@@H]2O)O[C@H](C)[C@H]1O	3.6 µg/mL (≈ 2.14 µM)	1.8 µg/mL (≈ 1.07 µM)	1.2 µg/mL (≈ 0.714 µM)	0.6 µg/mL (≈ 0.357 µM)	4.1 µg/mL (≈ 2.44 µM)					
CN[C@H](CC(C)C)C(=O)N[C@H]1C(=O)N[C@@H](CC(N)=O)C(=O)N[C@H]2C(=O)N[C@H]3C(=O)N[C@H](C(=O)N[C@H](C(=O)O)c4cc(O)cc(O)c4-c4cc3ccc4O)[C@H](O)c3ccc(c(Cl)c3)Oc3cc2cc(c3O[C@@H]2O[C@H](CO)[C@@H](O)[C@H](O)[C@H]2O[C@H]2C[C@](C)(N)[C@H](O)[C@H](C)O2)Oc2ccc(cc2Cl)[C@H]1O [VANCOMYCIN]	> 256 µg/mL	> 256 µg/mL		0.7 µg/mL (≈ 0.483 µM)	> 256 µg/mL					
